# In paper PMC3367325 (Journal of Natural Products, 2012):
# Where two headings read alike, the source gives them in different places. Peptide text beside a SMILES is read from it. * marks the point of attachment. Cbz = O=C(OCc1ccccc1)*
# Legend:
# [1] = target: T1, human 20S proteasome (CT-L activity) (Homo sapiens, UniProt P28074); assay: Chymotryptic-like; type: biochemical; conditions: purified human 20S proteasome
# [2] = tested on: alpha(2B) adrenoceptor; conditions: cited from earlier work
# [3] = target: T1, human 20S proteasome (CT-L activity)
# [4] = target: human 20S proteasome (T-L activity) (Homo sapiens, UniProt Q99436); assay: Tryptic-like; type: biochemical; conditions: purified human 20S proteasome
# [5] = Aggregation assay; type: physicochemical; conditions: 1 to 10 µM
# [6] = target: T1, human 20S proteasome (CT-L activity); assay: IC50 pre- and post-centrifugation of palau’amine in reaction buffer; type: biochemical; conditions: 15,000g for 30 min, supernatant
# Method in brief: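 Test compound in reaction buffer was spun at 15000g for 30 min, and the IC50 was compared with that of unspun material. CT-L assay: 1 nM purified human 20S proteasome in 50 mM Tris-HCl pH 7.5 with 0.03% SDS and Suc-LLVY-AMC at its Km, at 37 °C. AMC fluorescence (ex 380/em 460 nm) was read each minute for 30 min, and the maximal rate gave activity.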
# [7] = tested on: HeLa cells; assay: Accumulation of ubiquitinylated proteins, confocal microscopy; type: cell-based, human; conditions: 1.0 µM, 2 h, versus vehicle, p =0.001
# [8] = pH of greater than seven; has been reported, no reference given; cited from earlier work
smiles,measurement,setting,value
O=c1c2cc(Br)c(Br)n2cc2n1CCC2 [compound 4],Inhibition of the proteasome (all activities),[1],devoid of all activity
"NC1=N[C@]23CCCN2C(=O)c2cc(Br)c(Br)n2[C@@H]3N1 (racemic) [(±) -2, ±-dibromophakellin]",Activity against the alpha(2B) adrenoceptor,[2],agonist activity
"CC(C)C[C@@H](C=O)NC(=O)[C@H](CC(C)C)NC(=O)[C@H](CC(C)C)NC(=O)OCc1ccccc1 [MG-132, reference compound] (Cbz-Leu-Leu-Leu-aldehyde)",CT-L proteolytic activity of 20S proteasome post-washing,[3],almost completely restored
same,CT-L proteolytic activity of 20S proteasome pre-washing,[3],completely abrogated
"NC[C@@H]1[C@H]2CN3C(=O)c4cccn4[C@@H]4NC(N)=N[C@@]43[C@@H]2[C@]2(N=C(N)N[C@H]2O)[C@H]1Cl.O=C(O)C(F)(F)F (racemic) [(±) - 1, palau’amine]",Effect on T-L activity of the proteasome,[4],did not affect
same,Formation of aggregates,[5],not to form aggregates
same,Change in CT-L IC50 post-centrifugation versus pre-centrifugation,[6],no significant change
same,Accumulation of ubiquitinylated proteins (ubiquitin-Alexa 546 red fluorescence),[7],robust increase
same,CT-L proteolytic activity of 20S proteasome pre-washing,"[3]; 1 µM MG-132, 1 µM epoxomicin, 10 µM palau’amine, 1 nM 20S",complete abrogation
same,Binding mechanism to the 20S proteasome,[3]; kinetic analysis and washing experiments,irreversible-type
same,CT-L proteolytic activity of 20S proteasome post-washing,[3]; washed with 500 volumes of reaction buffer,complete abrogation
same,Stability at pH greater than seven (reported),[8],unstable
